Test results published in ChEMBL document CHEMBL4346684, “Synthesis and structure-bactericidal activity relationships of non-ketolides: 9-Oxime clarithromycin 11,12-cyclic carbonate featured with three-to eight-atom-length spacers at 3-OH” (Eur J Med Chem, 2019).
Values after ≈ are worked out from the molar mass of the structure shown.

Experiments:
Assay type in all cases: functional
Staphylococcus aureus [1] = test: Bactericidal activity against constitutively erythromycin resistant and methicillin-resistant Staphylococcus aureus PU20 expressing c-ermC assessed as reduction in colony formation incubated in CAMHB medium for 20 hrs followed by 24 hrs subculturing in the medium without test compound
Streptococcus pyogenes [2] = test: Antimicrobial activity against inducibly erythromycin resistant Streptococcus pyogenes 01-968 expressing i-ermA incubated in CAMHB medium for 20 to 24 hrs by two-fold microbroth dilution method
Haemophilus influenzae [3] = test: Ratio of MBC to MIC for azithromycin-susceptible Haemophilus influenzae ATCC 49247
Haemophilus influenzae [4] = test: Bactericidal activity against azithromycin-susceptible Haemophilus influenzae ATCC 49247 assessed as reduction in colony formation incubated in HTM broth medium for 20 to 24 hrs followed by 24 hrs subculturing in the medium without test compound
Staphylococcus aureus [5] = test: Antimicrobial activity against constitutively erythromycin resistant and methicillin resistant Staphylococcus aureus PU20 expressing c-ermC incubated in CAMHB medium for 20 hrs by two-fold microbroth dilution method; settings: PU20, 20 h
How it was run: (§1)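 Purified fresh Staphylococcus isolate at about 5×10^5 CFU/ml final in CAMHB, 35 °C for 20 h. Each run included ATCC strains and reference antibiotics as QC, plus an antibiotic-free growth control.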

Streptococcus pneumoniae [6] = test: Antimicrobial activity against erythromycin-susceptible Streptococcus pneumoniae ATCC 49619 incubated in CAMHB medium for 20 to 24 hrs by two-fold microbroth dilution method
Staphylococcus aureus [7] = test: Bactericidal activity against inducibly erythromycin-resistant and methicillin resistant Staphylococcus aureus PU32 expressing i-ermA assessed as reduction in colony formation incubated in CAMHB medium for 20 hrs followed by 24 hrs subculturing in the medium without test compound
Streptococcus pneumoniae [8] = test: Antimicrobial activity against mef-encoded erythromycin resistant Streptococcus pneumoniae PU09 incubated in CAMHB medium for 20 to 24 hrs by two-fold microbroth dilution method
Staphylococcus aureus [9] = test: Antimicrobial activity against inducibly erythromycin-resistant and methicillin resistant Staphylococcus aureus PU32 expressing i-ermA incubated in CAMHB medium for 20 hrs by two-fold microbroth dilution method; settings: PU32, 20 h; how it was run: as §1
Streptococcus pneumoniae [10] = test: Bactericidal activity against erythromycin-susceptible Streptococcus pneumoniae ATCC 49619 assessed as reduction in colony formation incubated in CAMHB medium for 20 to 24 hrs followed by 24 hrs subculturing in the medium without test compound
Haemophilus influenzae [11] = test: Antimicrobial activity against azithromycin-susceptible Haemophilus influenzae ATCC 49247 incubated in HTM broth medium for 20 to 24 hrs by two-fold microbroth dilution method
Streptococcus pneumoniae [12] = test: Bactericidal activity against mef-encoded erythromycin resistant Streptococcus pneumoniae PU09 assessed as reduction in colony formation incubated in CAMHB medium for 20 to 24 hrs followed by 24 hrs subculturing in the medium without test compound
Streptococcus pyogenes [13] = test: Bactericidal activity against inducibly erythromycin resistant Streptococcus pyogenes 01-968 expressing i-ermA assessed as reduction in colony formation incubated in CAMHB medium for 20 to 24 hrs followed by 24 hrs subculturing in the medium without test compound
Streptococcus pyogenes [14] = test: Ratio of MBC to MIC for inducibly erythromycin resistant Streptococcus pyogenes 01-968 expressing i-ermA
Staphylococcus aureus [15] = test: Ratio of MBC to MIC for inducibly erythromycin-resistant and methicillin resistant Staphylococcus aureus PU32 expressing i-ermA
Streptococcus pneumoniae [16] = test: Ratio of MBC to MIC for erythromycin-susceptible Streptococcus pneumoniae ATCC 49619
Streptococcus pneumoniae [17] = test: Ratio of MBC to MIC for mef-encoded erythromycin resistant Streptococcus pneumoniae PU09
Moraxella catarrhalis [18] = test: Antimicrobial activity against erythromycin-susceptible Moraxella catarrhalis 13L332 incubated in CAMHB medium for 20 hrs by two-fold microbroth dilution method; settings: 13L332, 20 h
How it was run: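 Clinical isolates and ATCC strains, purified by plate activation and used fresh; inoculum about 5×10^5 CFU/ml final. Grown in CAMHB at 35 °C for 20 h.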

Moraxella catarrhalis [19] = test: Ratio of MBC to MIC for erythromycin-susceptible Moraxella catarrhalis 13L332
Moraxella catarrhalis [20] = test: Bactericidal activity against erythromycin-susceptible Moraxella catarrhalis 13L332 assessed as reduction in colony formation incubated in CAMHB medium for 20 hrs followed by 24 hrs subculturing in the medium without test compound

| Compound | MBC (Staphylococcus aureus [1]) [µg/mL] | MIC (Streptococcus pyogenes [2]) [µg/mL] | Ratio (Haemophilus influenzae [3]) | MBC (Haemophilus influenzae [4]) [µg/mL] | MIC (Staphylococcus aureus [5]) [µg/mL] | MIC (Streptococcus pneumoniae [6]) [µg/mL] | MBC (Staphylococcus aureus [7]) [µg/mL] | MIC (Streptococcus pneumoniae [8]) [µg/mL] | MIC (Staphylococcus aureus [9]) [µg/mL] | MBC (Streptococcus pneumoniae [10]) [µg/mL] | MIC (Haemophilus influenzae [11]) [µg/mL] | MBC (Streptococcus pneumoniae [12]) [µg/mL] | MBC (Streptococcus pyogenes [13]) [µg/mL] | Ratio (Streptococcus pyogenes [14]) | Ratio (Staphylococcus aureus [15]) | Ratio (Streptococcus pneumoniae [16]) | Ratio (Streptococcus pneumoniae [17]) | MIC (Moraxella catarrhalis [18]) [µg/mL] | Ratio (Moraxella catarrhalis [19]) | MBC (Moraxella catarrhalis [20]) [µg/mL] |
| --- | --- | --- | --- | --- | --- | --- | --- | --- | --- | --- | --- | --- | --- | --- | --- | --- | --- | --- | --- | --- |
| CC[C@H]1OC(=O)[C@H](C)[C@@H](OC(=O)NCCCc2ccc3c(c2)c(=O)c(C(=O)O)cn3C2CC2)[C@H](C)[C@@H](O[C@@H]2O[C@H](C)C[C@H](N(C)C)[C@H]2O)[C@](C)(OC)C[C@@H](C)/C(=N\OC)[C@H](C)[C@H]2OC(=O)O[C@@]21C | > 256 | 4 (≈ 4.18 µM) | 1 | 256 (≈ 267 µM) | 256 (≈ 267 µM) | 1 (≈ 1.04 µM) | > 256 | 2 (≈ 2.09 µM) | 32 (≈ 33.4 µM) | 2 (≈ 2.09 µM) | 256 (≈ 267 µM) | 8 (≈ 8.36 µM) | 8 (≈ 8.36 µM) | 2 | >8 | 2 | 4 | – | – | – |
| CC[C@H]1OC(=O)[C@H](C)[C@@H](OC(=O)NCC#Cc2cccnc2)[C@H](C)[C@@H](O[C@@H]2O[C@H](C)C[C@H](N(C)C)[C@H]2O)[C@](C)(OC)C[C@@H](C)/C(=N\OC)[C@H](C)[C@H]2OC(=O)O[C@@]21C | – | 1 (≈ 1.25 µM) | – | – | > 256 | 0.03 (≈ 0.0374 µM) | > 128 | 0.5 (≈ 0.623 µM) | 16 (≈ 19.9 µM) | 0.062 (≈ 0.0772 µM) | > 256 | 2 (≈ 2.49 µM) | 4 (≈ 4.98 µM) | 4 | >8 | 2 | 4 | – | – | – |
| C#CCNCCC(=O)O[C@H]1[C@H](C)[C@@H](O[C@@H]2O[C@H](C)C[C@H](N(C)C)[C@H]2O)[C@](C)(OC)C[C@@H](C)/C(=N\OC)[C@H](C)[C@H]2OC(=O)O[C@]2(C)[C@@H](CC)OC(=O)[C@@H]1C | > 256 | 0.5 (≈ 0.663 µM) | 1 | 128 (≈ 170 µM) | 256 (≈ 340 µM) | 0.13 (≈ 0.172 µM) | > 128 | 2 (≈ 2.65 µM) | 16 (≈ 21.2 µM) | 1 (≈ 1.33 µM) | 128 (≈ 170 µM) | 4 (≈ 5.31 µM) | > 4 | >8 | >8 | 8 | 2 | – | – | – |
| CC[C@H]1OC(=O)[C@H](C)[C@@H](OCC#Cc2ccc(NC(=O)c3ccccn3)nc2)[C@H](C)[C@@H](O[C@@H]2O[C@H](C)C[C@H](N(C)C)[C@H]2O)[C@](C)(OC)C[C@@H](C)/C(=N\OC)[C@H](C)[C@H]2OC(=O)O[C@@]21C | > 256 | 16 (≈ 18.2 µM) | – | – | 128 (≈ 145 µM) | 4 (≈ 4.55 µM) | > 256 | 4 (≈ 4.55 µM) | > 256 | 16 (≈ 18.2 µM) | – | 16 (≈ 18.2 µM) | 16 (≈ 18.2 µM) | 1 | – | 4 | – | 8 (≈ 9.09 µM) | 1 | 8 (≈ 9.09 µM) |
| CC[C@H]1OC(=O)[C@H](C)[C@@H](OC(=O)NCCCCc2cccnc2)[C@H](C)[C@@H](O[C@@H]2O[C@H](C)C[C@H](N(C)C)[C@H]2O)[C@](C)(OC)C[C@@H](C)/C(=N\OC)[C@H](C)[C@H]2OC(=O)O[C@@]21C | – | 128 (≈ 156 µM) | 1 | 256 (≈ 312 µM) | > 256 | 0.5 (≈ 0.609 µM) | > 256 | 8 (≈ 9.74 µM) | 32 (≈ 39 µM) | 2 (≈ 2.44 µM) | 256 (≈ 312 µM) | 8 (≈ 9.74 µM) | 128 (≈ 156 µM) | 1 | >8 | 4 | 1 | – | – | – |
